Test results taken from ChEMBL document CHEMBL5331127, “Discovery of ARD-2051 as a Potent and Orally Efficacious Proteolysis Targeting Chimera (PROTAC) Degrader of Androgen Receptor for the Treatment of Advanced Prostate Cancer” (J Med Chem, 2023).
The source made the active and inactive calls.

Columns and labels:
[1] = test system: VCaP; assay: Antitumor activity against human VCaP cells xenografted in CB17 SCID mouse assessed as tumor growth inhibition at 7.5 mg/kg, po administered for 21 days; type: functional; settings: 504 h, time 21 day, read-out: TGI
Procedure, shortened: (§1)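 SCID mice bearing VCaP xenografts dosed by oral gavage once daily for 21 days at 3.75, 7.5, 12.5 or 25 mg/kg. Tumour growth inhibition calculated against vehicle-treated mice at the end of treatment; body weight monitored.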

[2] = Plasma protein binding in rat at 1 uM after 5 hrs by equilibrium dialysis based LC-MS/MS analysis; type: ADME, cell-free
Procedure, shortened: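 Equilibrium dialysis of pooled plasma of each species spiked at 1 μM against 0.1 M sodium phosphate, pH 7.4. 5 h at 37 °C with shaking at 60 rpm. Both sides matrix-matched, ACN/IS quench, LC/MS. % bound = 100 − (buffer/plasma peak-area ratio × 100); recovery also calculated. Warfarin as reference.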

[3] = Metabolic stability in human plasma assessed as half life at 1 uM measured upto 120 mins by LC-MS/MS analysis; type: ADME, cell-free; settings: 2 h
Procedure, shortened: (§2)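 Compound at 1 μM final in pre-warmed plasma of each species, 37 °C for up to 2 h. ACN/IS quench at 0, 5, 15, 30, 60 and 120 min; LC/MS. Procaine as reference (benfluorex for rat). t1/2 = 0.693/slope of ln(fraction remaining) versus time.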

[4] = Oral bioavailability in ICR mouse at 5 mg/kg measured up to 24 hrs by LC-MS/MS analysis; type: ADME, organism-based; settings: in vivo
Procedure, shortened: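 Male ICR mice. IV 2 mg/kg and PO 5 mg/kg, both in 10% PEG400 + 90% PBS adjusted to pH 8.0. Plasma sampled to 24 h; F from IV and PO exposure.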

[5] = Metabolic stability in mouse plasma assessed as half life at 1 uM measured upto 120 mins by LC-MS/MS analysis; type: ADME, cell-free; settings: 2 h; procedure, shortened: as §2
[6] = Metabolic stability in monkey hepatocytes assessed as half life at 1 uM measured upto 120 mins in presence of NADPH by LC-MS/MS analysis; type: ADME, cell-based, Macaca mulatta, Hepatocyte; settings: rhesus monkey, 2 h
[7] = Clearance in ICR mouse at 2 mg/kg, iv measured upto 24 hrs by LC-MS/MS analysis; type: ADME, organism-based; settings: in vivo
Procedure, shortened: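 Male ICR mice (2 mg/kg), male SD rats (1 mg/kg) or male Beagle dogs (1 mg/kg) given a single intravenous dose in 10% PEG400 + 90% PBS adjusted to pH 8.0 with NaOH.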

[8] = biological target: Cytochrome P450 3A4 (Homo sapiens, UniProt P08684); assay: Inhibition of CYP3A4 in human liver microsomes using testosterone as substrate preincubated for 5 mins followed by NADPH addition and measured after 5 mins by LC/MS analysis; type: ADME, Microsome
Cytochrome P450 3A4, sequence (P08684 whole entry): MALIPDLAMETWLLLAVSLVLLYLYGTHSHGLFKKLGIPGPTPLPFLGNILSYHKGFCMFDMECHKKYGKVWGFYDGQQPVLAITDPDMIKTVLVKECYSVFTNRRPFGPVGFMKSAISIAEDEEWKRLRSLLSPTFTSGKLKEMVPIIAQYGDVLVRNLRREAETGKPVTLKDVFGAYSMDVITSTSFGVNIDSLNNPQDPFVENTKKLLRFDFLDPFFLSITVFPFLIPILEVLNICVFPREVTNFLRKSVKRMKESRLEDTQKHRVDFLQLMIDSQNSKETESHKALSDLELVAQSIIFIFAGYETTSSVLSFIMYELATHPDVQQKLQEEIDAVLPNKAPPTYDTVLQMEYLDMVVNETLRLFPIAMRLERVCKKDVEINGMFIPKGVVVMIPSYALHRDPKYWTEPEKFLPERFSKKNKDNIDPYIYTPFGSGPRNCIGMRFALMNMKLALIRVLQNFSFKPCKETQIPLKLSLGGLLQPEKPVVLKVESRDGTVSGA

[9] = test system: VCaP; assay: Antitumor activity against human VCaP cells xenografted in CB17 SCID mouse assessed as tumor growth inhibition at 3.75 mg/kg, po administered for 21 days; type: functional; settings: 504 h, time 21 day, read-out: TGI; procedure, shortened: as §1
[10] = test system: LNCaP; assay: Induction of androgen receptor degradation in human LNCaP cells at 100 nM pretreated with thalidomide for 2 hrs followed by compound addition and 3 hrs by Western blot analysis; type: functional, cell-based; settings: time 5.0 hrs
Procedure, shortened: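 LNCaP or VCaP cells pretreated 2 h with DMSO, ARi-12 (10 μM), thalidomide (10 μM), MG-132 (3 μM) or MLN4924 (0.5 μM), then given degrader at 100 nM for 3 h. AR measured by Western blot with GAPDH as loading control.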

[11] = biological target: T1, Androgen receptor (Homo sapiens) (UniProt P10275); assay: Induction of androgen receptor degradation in human VCaP cells at 100 to 1000 nM incubated for 24 hrs by proteomic analysis; type: cell-based; settings: dose 100-1000 nM
T1 sequence (whole entry): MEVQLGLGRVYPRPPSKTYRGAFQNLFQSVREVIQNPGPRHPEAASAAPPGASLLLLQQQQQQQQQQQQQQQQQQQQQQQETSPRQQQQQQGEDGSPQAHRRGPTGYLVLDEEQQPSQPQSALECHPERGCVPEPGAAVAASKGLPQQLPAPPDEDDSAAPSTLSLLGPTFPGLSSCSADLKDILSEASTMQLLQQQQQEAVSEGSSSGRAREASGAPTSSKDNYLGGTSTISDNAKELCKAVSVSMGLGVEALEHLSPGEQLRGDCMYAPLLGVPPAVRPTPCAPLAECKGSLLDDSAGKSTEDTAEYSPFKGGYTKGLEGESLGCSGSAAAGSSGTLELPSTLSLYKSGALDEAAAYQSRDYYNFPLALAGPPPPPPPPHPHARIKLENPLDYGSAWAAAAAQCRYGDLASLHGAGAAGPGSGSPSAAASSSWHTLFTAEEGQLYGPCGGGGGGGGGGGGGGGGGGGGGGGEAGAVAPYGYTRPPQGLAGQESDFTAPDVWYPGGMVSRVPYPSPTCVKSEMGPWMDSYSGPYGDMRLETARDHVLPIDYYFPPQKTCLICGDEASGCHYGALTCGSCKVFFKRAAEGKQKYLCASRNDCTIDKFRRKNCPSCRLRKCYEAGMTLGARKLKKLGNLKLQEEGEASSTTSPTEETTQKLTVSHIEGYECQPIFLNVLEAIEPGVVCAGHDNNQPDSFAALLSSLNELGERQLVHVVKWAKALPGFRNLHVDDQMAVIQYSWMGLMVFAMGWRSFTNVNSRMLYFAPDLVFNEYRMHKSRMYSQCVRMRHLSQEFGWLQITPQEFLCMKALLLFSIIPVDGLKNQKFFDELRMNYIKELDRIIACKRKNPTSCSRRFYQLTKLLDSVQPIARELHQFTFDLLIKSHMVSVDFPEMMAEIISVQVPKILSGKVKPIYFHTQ
Procedure, shortened: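 VCaP cells treated for 24 h with degrader at 100 nM or 1 μM, or with ARi-12 at 10 μM. Multiplexed quantitative proteomics, normalised to DMSO, three independent replicates. Cut-off p ≤0.05 and fold change >2.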

C[C@H]1CC2(CCN(c3ccc(C(=O)N4CCN(C5CN(c6ccc7c(c6)C(=O)N(C6CCC(=O)NC6=O)C7=O)C5)CC4)cc3)CC2)CN1c1ccc(C#N)c(Cl)c1 (stereo partly specified)
inhibition in vivo at 7.5 mg/kg [1]: 71%
PPB [2]: 99.1%
t1/2 [3]: > 2 h
F [4]: 53%
t1/2 [5]: > 2 h
t1/2 [6]: > 2 h
clearance [7]: 3.7 mL/min/kg
IC50 [8]: > 10 µM
inhibition in vivo at 3.75 mg/kg [9]: 44%
Activity [10]: inactive
Activity [11]: 82%
